According to ChEMBL document CHEMBL4402514, “Norepinephrine-Transporter-Targeted and DNA-Co-Targeted Theranostic Guanidines” (J Med Chem, 2020):

Assays:
[1] = molecular target: T1, Sodium-dependent noradrenaline transporter (Homo sapiens, UniProt P23975); experiment: Substrate activity at NET in human SK-N-SH cells assessed as drug uptake per cell at 37 kBq/ml incubated for 1 hr in presence of nonradioactive MIBG at 4 degC by filtration based gamma counting method; format: ADME
[2] = Drug uptake in human SK-N-SH cells assessed as level of 125I-incorporation into DNA after 1 hr and followed by compound washout with non-radioactive medium/PBS and measured immediately by gamma counting method relative to control; format: ADME, cell-based
Outline: (§1)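 SK-N-SH cells exposed to the 125I-labelled guanidine for 1 h, then washed with nonradioactive medium and PBS. Cells were either processed at once (1 h) or given fresh nonradioactive medium and returned to the incubator for 23 h (24 h). Subcellular fractions (cytoplasm, DNA) were counted by γ-counter. Values are mean and SD, n ≥ 3.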

[3] = Dissociation constant, pKa of compound; format: physicochemical
[4] = Partition coefficient, logP of compound; format: physicochemical; conditions: octanol/water
[5] = Drug uptake in human SK-N-SH cells assessed as level of 125I-incorporation into DNA incubated 1 hr followed by compound washout with non-radioactive medium/PBS and measured after 23 hrs by gamma counting method relative to control; format: ADME, cell-based; outline: as §1
[6] = molecular target: T1, Sodium-dependent noradrenaline transporter; experiment: Substrate activity at NET in human SK-N-SH cells assessed as drug uptake per cell at 37 kBq/ml incubated for 1 hr in presence of nonradioactive MIBG at 37 degC by filtration based gamma counting method; format: ADME
[7] = Drug uptake in human SK-N-SH cells using 125I labelled compound by gamma counting method; format: ADME, cell-based
[8] = Half life in human serum incubated up to 24 hrs by HPLC analysis; format: ADME, cell-free
[9] = Stability in mouse serum incubated up to 24 hrs by HPLC analysis; format: ADME, cell-free
[10] = Stability in human serum assessed as intact compound level after 60 mins by HPLC analysis; format: ADME, cell-free; conditions: read-out: Stability
Outline: (§2)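 Radioiodinated guanidines were incubated in mouse, human or pig serum and analyzed by radio-HPLC on a C18 column at 0.8 mL/min. The gradient was 0–95% CH3CN over 50 min, then 95% for 20 min. Intact compound was fitted to monoexponential degradation to give half-life. Values are average ± std err.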

[11] = Drug recovery in mouse N1E-115 cells assessed as [125I]-2'-deoxy-5-iodo-uridine level in nucleus after 24 hrs by gamma counting method relative to control; format: ADME, cell-based; conditions: n1e-115, 24 h, in the assay text read “in DNA” for “in nucleus”
Outline: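 N1E-115 murine neuroblastoma cells were incubated 24 h with 125I agent. Subcellular fractions (cytoplasm, nucleus, DNA pellet) were gamma-counted as percentage of recovered 125I.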

[12] = Stability in human SK-N-SH cells assessed as parent compound level after 24 hrs by HPLC analysis; format: ADME, cell-based; conditions: read-out: Stability
Outline: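 The compound was incubated 24 h in cell culture medium without cells or with SK-N-SH cells. Intact compound and 125IUdR catabolite were quantified by radio-HPLC on a C18 column at 0.8 mL/min, with a 0–95% CH3CN gradient over 50 min and 95% for 20 min.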

[13] = Stability in human serum assessed as intact compound level after 5 mins by HPLC analysis; format: ADME, cell-free; conditions: read-out: Stability; outline: as §2
[14] = Ratio of tumor to blood concentration in NCR nu/nu mouse xenografted with human BE(2)-C cells at 0.44 +/- 0.1 MBq administered intratumorally after 24 hrs by gamma counting method; format: ADME, tissue-based; conditions: tumour, other
Outline: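 Athymic Ncr nu/nu female and male mice bearing subcutaneous BE(2)-C xenografts were given a single intratumoral injection of the 125I-labelled agent. Tumor and tissues were collected at 24 h, 125I was γ-counted, and uptake was expressed as %ID/g. The tumor-to-blood ratio was derived from the %ID/g values.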

[15] = Drug level in tumor of NCR nu/nu mouse xenografted with human BE(2)-C cells at 0.44 +/- 0.1 MBq administered intratumorally after 24 hrs by gamma counting method; format: ADME, tissue-based, Neoplasm; conditions: in vivo, other
Outline: (§3)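 Athymic Ncr nu/nu female and male mice bearing subcutaneous BE(2)-C xenografts received intratumor injections of the 125I agent. Tissues, tumor and blood were collected at 24 h and counted for radioactivity, expressed as %ID/g. Tumor-to-blood ratios were derived.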

SK-N-SH [16] = experiment: Anticlonogenic activity against human SK-N-SH cells assessed as number of colonies at 39.3+/- 0.3 kBq/mL after 1 hr by crystal violet staining based assay; format: functional
Outline: (§4)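 SK-N-SH cells exposed for 1 h to 125I-MIBG (39.3 ± 0.3 kBq/mL extracellular) or IDG (40 ± 0.5 kBq/mL). For the 1 h group, cells were washed with nonradioactive medium and PBS, harvested with trypsin and replated for the clonogenic assay. For the 24 h group, cells were washed, given fresh nonradioactive medium and incubated a further 23 h before plating. Colonies were counted.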

[17] = Drug level in tumor of NCR nu/nu mouse xenografted with human BE(2)-C cells at 0.83 +/- 0.09 MBq administered intratumorally after 24 hrs by gamma counting analysis; format: ADME, tissue-based, Neoplasm; conditions: in vivo, other; outline: as §3
[18] = Drug level in adrenal gland of NCR nu/nu mouse xenografted with human BE(2)-C cells at 0.44 +/- 0.1 MBq administered intratumorally after 24 hrs by gamma counting method; format: ADME, tissue-based; conditions: in vivo, other; outline: as §3
[19] = Drug uptake in cytoplasm of human SK-N-SH cells at 39.3 +/- 0.3 kBq/mL after 24 hrs by gamma counting method relative to control; format: ADME, subcellular
Outline: (§5)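 SK-N-SH cells were exposed 1 h to 125I compound (≈39–40 kBq/mL), then washed with nonradioactive medium and PBS. Cells were processed immediately (1 h) or re-incubated in fresh medium for 23 h (24 h). Cytoplasmic, nuclear and DNA fractions were gamma-counted.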

[20] = Drug uptake in cytoplasm of human SK-N-SH cells at 39.3 +/- 0.3 kBq/mL after 1 hr and followed by compound washout with non-radioactive medium/PBS and measured immediately by gamma counting method relative to control; format: ADME, subcellular; outline: as §5
SK-N-SH [21] = experiment: Anticlonogenic activity against human SK-N-SH cells assessed as number of colonies at 39.3+/- 0.3 kBq/mL after 24 hr by crystal violet staining based assay; format: functional; outline: as §4
[22] = Drug uptake in human SK-N-SH cells assessed as [125I]-2'-deoxy-5-iodo-uridine level at 38 kBq/mL after 24 hrs by gamma counting method; format: ADME, cell-based
Outline: (§6)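 SK-N-SH cells were exposed to 125I compound at an extracellular 38 kBq/mL for 1 h or continuously for 24 h. Cell-associated 125I was gamma-counted per cell.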

[23] = Stability in mouse serum incubated up to 6 hrs by HPLC analysis; format: ADME, cell-free
[24] = Drug uptake in human SK-N-SH cells assessed as [125I]-2'-deoxy-5-iodo-uridine level at 38 kBq/mL after 1 hr by gamma counting method; format: ADME, cell-based; outline: as §6

T1 sequence (P23975 whole entry): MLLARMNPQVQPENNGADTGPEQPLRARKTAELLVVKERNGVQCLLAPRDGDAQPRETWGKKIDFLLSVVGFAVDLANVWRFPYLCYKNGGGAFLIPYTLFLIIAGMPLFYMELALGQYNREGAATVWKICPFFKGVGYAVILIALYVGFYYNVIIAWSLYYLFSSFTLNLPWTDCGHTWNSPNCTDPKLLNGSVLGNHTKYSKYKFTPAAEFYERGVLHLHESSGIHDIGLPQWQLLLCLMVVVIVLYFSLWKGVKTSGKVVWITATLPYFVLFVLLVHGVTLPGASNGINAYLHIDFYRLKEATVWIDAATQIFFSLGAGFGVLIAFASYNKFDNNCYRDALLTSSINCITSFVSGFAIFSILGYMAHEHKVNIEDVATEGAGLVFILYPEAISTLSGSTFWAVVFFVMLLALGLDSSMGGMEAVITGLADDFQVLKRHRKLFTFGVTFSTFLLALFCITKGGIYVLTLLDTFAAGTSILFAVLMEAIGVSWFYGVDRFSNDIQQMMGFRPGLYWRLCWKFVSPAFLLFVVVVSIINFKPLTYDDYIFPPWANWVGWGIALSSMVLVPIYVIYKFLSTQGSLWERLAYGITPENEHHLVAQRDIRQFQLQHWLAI

Compound | pKa [3] | logP [4] | Drug uptake [7] | half-life [8] | Stability [9] | further results
CC(C)(C)c1cc(C(C)(C)C)c2c(c1F)COP(=O)(OC[C@H]1O[C@@H](n3cc([125I])c(=O)[nH]c3=O)C[C@@H]1OC(=O)CCCCCNC(=N)N)O2 (some centres undefined) | 12.1 | 4.58 | Dose-dependent effect and Tde | 900 min | Unstable | Drug uptake [1]: 0.05 mBq; Drug uptake [2]: 14%; Drug uptake [5]: 42%; Drug uptake [6]: 1.85 mBq
N=C(N)NCCCCCC(=O)OC[C@H]1O[C@@H](n2cc([125I])c(=O)[nH]c2=O)C[C@@H]1O | 12.2 | -0.2 | Dose-dependent effect and Tde | 53.4 min | Unstable | remaining at 1 h [10]: 47%; Drug recovery [11]: > 99%; remaining at 24 h [12]: 30%; remaining at 5 min [13]: 77%
N=C(N)NCc1cccc([125I])c1 |  |  |  |  |  | Ratio [14]: 19; Drug uptake [15]: 1.85 % ID/g; Activity (SK-N-SH [16]): 229; Drug uptake [17]: 1.85 % ID/g; Drug uptake [18]: 4.64 % ID/g; Drug uptake [19]: 74%; Drug uptake [20]: 87%; Drug recovery [11]: 0%; Activity (SK-N-SH [21]): 250
N=C(N)NCCC(=O)OC[C@H]1O[C@@H](n2cc([125I])c(=O)[nH]c2=O)C[C@@H]1O | 11.9 | -1.48 | Dose-dependent effect and Tde | 23.4 min | Unstable | 
N=C(N)NCc1ccc(C(=O)OC[C@H]2O[C@@H](n3cc([125I])c(=O)[nH]c3=O)C[C@@H]2O)cc1 | 11.9 | 0.26 | Dose-dependent effect and Tde | 45.6 min | Unstable | 

Now from value to compound, other results behind:

pKa [3] | logP [4] | Drug uptake [7] | half-life [8] | Stability [9] | Compound | further results
11.5 | -1.3 |  |  |  | N=C(N)NC[C@H]1O[C@@H](n2cc([125I])c(=O)[nH]c2=O)C[C@@H]1O | Drug uptake [22]: 0.00054 mBq; Stability [23]: Unstable; Drug uptake [24]: 0.00001 mBq
11.8 | 1.63 |  |  |  | N=C(N)NCc1cccc(I)c1 [IOBENGUANE] | 
